Test results reported in ChEMBL document CHEMBL5223165, “Discovery of Coumarin-Based MEK1/2 PROTAC Effective in Human Cancer Cells” (ACS Med Chem Lett, 2023).
Each block holds one molecule with its values, some of them ahead of it. Active and inactive are the calls of the source. No cut-off for these calls is given here.

Legend:
[1] = biological target: T1, Protein cereblon/Dual specificity mitogen-activated protein kinase kinase 1/Dual specificity mitogen-activated protein kinase kinase 2 (Homo sapiens) (UniProt P36507+Q02750+Q96SW2); experiment: Protac activity at CRBN/MEK1/2 in human A549 cells assessed as MEK1/2 degradation at 1 uM incubated for 24 hrs by Western blot analysis relative to control; assay type: cell-based
[2] = biological target: T2, von Hippel-Lindau disease tumor suppressor/Dual specificity mitogen-activated protein kinase kinase 2/Dual specificity mitogen-activated protein kinase kinase 1 (Homo sapiens) (UniProt P36507+Q02750+P40337); experiment: Protac activity at VHL/MEK1/2 in human A549 cells assessed as MEK1/2 degradation at 1 uM incubated for 24 hrs by Western blot analysis relative to control; assay type: cell-based
[3] = biological target: T1, Protein cereblon/Dual specificity mitogen-activated protein kinase kinase 1/Dual specificity mitogen-activated protein kinase kinase 2 (Homo sapiens); experiment: Protac activity at CRBN/MEK1/2 in human A549 cells assessed as MEK1/2 degradation at 10 uM incubated for 24 hrs by Western blot analysis relative to control; assay type: cell-based
[4] = biological target: T2, von Hippel-Lindau disease tumor suppressor/Dual specificity mitogen-activated protein kinase kinase 2/Dual specificity mitogen-activated protein kinase kinase 1 (Homo sapiens); experiment: Protac activity at VHL/MEK1/2 in human A549 cells assessed as MEK1/2 degradation at 10 uM incubated for 24 hrs by Western blot analysis relative to control; assay type: cell-based
[5] = system: A-375; experiment: Antiproliferative activity against human A-375 cells incubated for 4 days by MTT assay; assay type: functional, cell-based; conditions: A-375, 96 h
[6] = system: A-375; experiment: Antiproliferative activity against human A-375 cells assessed as inhibition of cell growth at 10 uM incubated for 48 hrs by MTT assay; assay type: functional; set-up: scale not given: the % may be the effect or the level left
[7] = biological target: T3, Dual specificity mitogen-activated protein kinase kinase; MEK1/2 (Homo sapiens, UniProt P36507+Q02750); experiment: Induction of MEK1/2 degradation in human A549 cells at 1 uM incubated for 24 hrs in presence of 3-(3-amino-2-fluorobenzyl)-4-methyl-7-(pyrimidin-2-yloxy)-2H-chromen-2-one by Western blot analysis; assay type: cell-based
[8] = system: A549; experiment: Antiproliferative activity against human A549 cells incubated for 4 days by MTT assay; assay type: functional, cell-based; conditions: A549, 96 h
[9] = biological target: T3, Dual specificity mitogen-activated protein kinase kinase; MEK1/2; experiment: Induction of MEK1/2 degradation in human A549 cells at 1 uM incubated for 24 hrs in presence of (2S,4R)-1-((S)-2-amino-3,3-dimethylbutanoyl)-4-hydroxy-N-((S)-1-(4-(4-methylthiazol-5-yl)phenyl)ethyl)pyrrolidine-2-carboxamide by Western blot analysis; assay type: cell-based
[10] = biological target: Dual specificity mitogen-activated protein kinase kinase 1 (Homo sapiens, UniProt Q02750); experiment: Induction of MEK1 degradation in human A549 cells incubated for 24 hrs by Western blot analysis; assay type: cell-based
Outline: (§1)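 A549 cells exposed to a range of degrader concentrations for 24 h. MEK1 and MEK2 protein levels were read by Western blot, and a separate half-maximal degradation concentration (DC50) was derived for each.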

[11] = biological target: T3, Dual specificity mitogen-activated protein kinase kinase; MEK1/2; experiment: Induction of MEK1/2 degradation in human A549 cells at 1 uM incubated for 4 hrs by Western blot analysis; assay type: cell-based
Outline: (§2)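 Time course in A549 cells at 1 μM degrader, sampled at several time points up to 24 h. MEK1/2 protein reduction was judged by Western blot at each time point.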

[12] = biological target: T3, Dual specificity mitogen-activated protein kinase kinase; MEK1/2; experiment: Induction of MEK1/2 degradation in human A549 cells at 1 uM incubated for 24 hrs in presence of MG132 by Western blot analysis; assay type: cell-based
[13] = biological target: T3, Dual specificity mitogen-activated protein kinase kinase; MEK1/2; experiment: Induction of MEK1/2 degradation in human A549 cells assessed as reduction in pERK1/2 levels at 1 to 30 uM incubated for 24 hrs by Western blot analysis; assay type: cell-based; conditions: dose 1-30 µM
[14] = biological target: T3, Dual specificity mitogen-activated protein kinase kinase; MEK1/2; experiment: Induction of MEK1/2 degradation in human A549 cells at 1 uM incubated for 24 hrs by Western blot analysis; assay type: cell-based; outline: as §2
[15] = biological target: T3, Dual specificity mitogen-activated protein kinase kinase; MEK1/2; experiment: Induction of MEK1/2 degradation in human A-375 cells incubated for 24 hrs by Western blot analysis; assay type: cell-based
Outline: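 A375 cells were given a concentration series of degrader for 24 h. MEK1/2 protein was quantified by immunoblot, and the DC50 (half-maximal degradation concentration) was taken from the dose-response.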

[16] = biological target: Dual specificity mitogen-activated protein kinase kinase 2 (Homo sapiens, UniProt P36507); experiment: Induction of MEK2 degradation in human A549 cells incubated for 24 hrs by Western blot analysis; assay type: cell-based; outline: as §1
[17] = biological target: T3, Dual specificity mitogen-activated protein kinase kinase; MEK1/2; experiment: Induction of MEK1/2 degradation in human A549 cells at 1 uM incubated for 24 hrs in presence of MLN4924 by Western blot analysis; assay type: cell-based
[18] = Selectivity ratio of IC50 for human A549 cells to IC50 for human A-375 cells; assay type: functional

T3 sequence (P36507 whole entry, looked up): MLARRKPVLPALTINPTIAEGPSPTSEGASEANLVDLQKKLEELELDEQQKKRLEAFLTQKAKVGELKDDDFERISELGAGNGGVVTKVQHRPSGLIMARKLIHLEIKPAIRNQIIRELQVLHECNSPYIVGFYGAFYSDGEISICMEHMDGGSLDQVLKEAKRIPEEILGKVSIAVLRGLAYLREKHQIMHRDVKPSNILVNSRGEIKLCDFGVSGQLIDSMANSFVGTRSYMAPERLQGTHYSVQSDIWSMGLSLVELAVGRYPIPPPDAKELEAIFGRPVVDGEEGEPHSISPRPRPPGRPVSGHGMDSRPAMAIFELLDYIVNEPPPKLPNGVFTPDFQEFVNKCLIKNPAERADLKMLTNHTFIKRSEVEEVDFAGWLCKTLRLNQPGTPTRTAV
T3 sequence (Q02750 whole entry, looked up): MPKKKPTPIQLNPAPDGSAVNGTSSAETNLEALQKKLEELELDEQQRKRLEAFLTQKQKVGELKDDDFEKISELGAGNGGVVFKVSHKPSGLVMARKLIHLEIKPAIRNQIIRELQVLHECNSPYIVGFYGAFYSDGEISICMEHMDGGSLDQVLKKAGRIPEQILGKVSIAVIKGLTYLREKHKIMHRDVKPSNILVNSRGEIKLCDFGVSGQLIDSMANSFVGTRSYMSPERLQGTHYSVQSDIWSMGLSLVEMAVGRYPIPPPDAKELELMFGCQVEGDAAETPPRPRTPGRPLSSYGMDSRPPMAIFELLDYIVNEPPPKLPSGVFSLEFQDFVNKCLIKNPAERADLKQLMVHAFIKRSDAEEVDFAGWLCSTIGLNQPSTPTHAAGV
T2 sequence (P36507 whole entry, looked up): as the sequence (P36507 whole entry, looked up) above
T2 sequence (P40337 whole entry, looked up): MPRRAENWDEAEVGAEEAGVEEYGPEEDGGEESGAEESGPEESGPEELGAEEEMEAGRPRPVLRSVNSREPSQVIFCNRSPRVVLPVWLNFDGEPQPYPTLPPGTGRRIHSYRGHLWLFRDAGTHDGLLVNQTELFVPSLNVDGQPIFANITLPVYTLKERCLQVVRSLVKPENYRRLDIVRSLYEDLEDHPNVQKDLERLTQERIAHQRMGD
T2 sequence (Q02750 whole entry, looked up): as the sequence (Q02750 whole entry, looked up) above
T1 sequence (P36507 whole entry, looked up): as the sequence (P36507 whole entry, looked up) above
T1 sequence (Q02750 whole entry, looked up): as the sequence (Q02750 whole entry, looked up) above
T1 sequence (Q96SW2 whole entry, looked up): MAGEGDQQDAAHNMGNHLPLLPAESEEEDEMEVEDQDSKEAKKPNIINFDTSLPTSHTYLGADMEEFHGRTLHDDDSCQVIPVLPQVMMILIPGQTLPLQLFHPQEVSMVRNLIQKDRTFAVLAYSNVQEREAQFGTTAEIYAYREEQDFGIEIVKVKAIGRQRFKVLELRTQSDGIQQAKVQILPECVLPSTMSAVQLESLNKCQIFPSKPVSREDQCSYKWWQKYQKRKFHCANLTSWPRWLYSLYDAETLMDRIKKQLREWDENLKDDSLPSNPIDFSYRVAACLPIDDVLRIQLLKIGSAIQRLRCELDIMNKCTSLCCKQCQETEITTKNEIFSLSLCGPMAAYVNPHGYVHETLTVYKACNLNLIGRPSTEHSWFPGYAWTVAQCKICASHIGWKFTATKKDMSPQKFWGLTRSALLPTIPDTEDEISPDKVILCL
Chain of Dual specificity mitogen-activated protein kinase kinase 1 (Q02750 whole entry): as the sequence (Q02750 whole entry, looked up) above
Chain of Dual specificity mitogen-activated protein kinase kinase 2 (P36507 whole entry): as the sequence (P36507 whole entry, looked up) above

SMILES: Cc1ncsc1-c1ccc([C@H](C)NC(=O)[C@@H]2C[C@@H](O)CN2C(=O)[C@@H](NCCOCCOCCOCCOCCn2cc(CNc3cccc(Cc4c(C)c5ccc(Oc6ncccn6)cc5oc4=O)c3)nn2)C(C)(C)C)cc1
Activity [4]: inactive

SMILES: CNS(=O)(=O)Nc1cccc(Cc2c(C)c3ccc(Oc4ncccn4)cc3oc2=O)c1F
IC50 [5]: 1.9 µM

SMILES: Cc1ncsc1-c1ccc([C@H](C)NC(=O)[C@@H]2C[C@@H](O)CN2C(=O)[C@@H](NC(=O)CCC(=O)NCCCC(=O)Nc2cccc(Cc3c(C)c4ccc(Oc5ncccn5)cc4oc3=O)c2)C(C)(C)C)cc1
Activity [2]: < 5%
Activity [6]: 21%

SMILES: Cc1ncsc1-c1ccc([C@H](C)NC(=O)[C@@H]2C[C@@H](O)CN2C(=O)[C@@H](NCCOCCOCCOCCn2cc(CNc3cccc(Cc4c(C)c5ccc(Oc6ncccn6)cc5oc4=O)c3)nn2)C(C)(C)C)cc1
Activity [4]: inactive

SMILES: Cc1ncsc1-c1ccc([C@H](C)NC(=O)[C@@H]2C[C@@H](O)CN2C(=O)[C@@H](NCCOCCOCCOCCOCCOCCn2cc(CNc3cccc(Cc4c(C)c5ccc(Oc6ncccn6)cc5oc4=O)c3F)nn2)C(C)(C)C)cc1
Activity [4]: inactive

SMILES: Cc1ncsc1-c1ccc([C@H](C)NC(=O)[C@@H]2C[C@@H](O)CN2C(=O)[C@@H](NC(=O)CCC(=O)NCCCCCCC(=O)Nc2cccc(Cc3c(C)c4ccc(Oc5ncccn5)cc4oc3=O)c2)C(C)(C)C)cc1
Activity [2]: < 5%

SMILES: Cc1c(Cc2cccc(NCc3cn(CCOCCOCCOCCOCCOCCNc4cccc5c4C(=O)N(C4CCC(=O)NC4=O)C5=O)nn3)c2)c(=O)oc2cc(Oc3ncccn3)ccc12 (configuration not stated)
Activity [3]: inactive

SMILES: Cc1ncsc1-c1ccc([C@H](C)NC(=O)[C@@H]2C[C@@H](O)CN2C(=O)[C@@H](NC(=O)CCC(=O)NCCCCCCCCCCCC(=O)Nc2cccc(Cc3c(C)c4ccc(Oc5ncccn5)cc4oc3=O)c2)C(C)(C)C)cc1
Activity [2]: < 5%

SMILES: Cc1ncsc1-c1ccc([C@H](C)NC(=O)[C@@H]2C[C@@H](O)CN2C(=O)[C@@H](NCCOCCOCCOCCn2cc(CNc3cccc(Cc4c(C)c5ccc(Oc6ncccn6)cc5oc4=O)c3F)nn2)C(C)(C)C)cc1
Activity [4]: inactive

SMILES: Cc1ncsc1-c1ccc([C@H](C)NC(=O)[C@@H]2C[C@@H](O)CN2C(=O)[C@@H](NCCOCCOCCOCCOCCn2cc(CNc3cccc(Cc4c(C)c5ccc(Oc6ncccn6)cc5oc4=O)c3F)nn2)C(C)(C)C)cc1
Activity [4]: inactive

SMILES: Cc1ncsc1-c1ccc([C@H](C)NC(=O)[C@@H]2C[C@@H](O)CN2C(=O)[C@@H](NCCOCCOCCn2cc(CNc3cccc(Cc4c(C)c5ccc(Oc6ncccn6)cc5oc4=O)c3F)nn2)C(C)(C)C)cc1
Activity [4]: 20%

SMILES: Cc1ncsc1-c1ccc([C@H](C)NC(=O)[C@@H]2C[C@@H](O)CN2C(=O)[C@@H](NCCOCCOCCn2cc(CNc3cccc(Cc4c(C)c5ccc(Oc6ncccn6)cc5oc4=O)c3)nn2)C(C)(C)C)cc1
Activity [4]: inactive

SMILES: Cc1ncsc1-c1ccc([C@H](C)NC(=O)[C@@H]2C[C@@H](O)CN2C(=O)[C@@H](NCCOCCOCCOCCOCCOCCn2cc(CNc3cccc(Cc4c(C)c5ccc(Oc6ncccn6)cc5oc4=O)c3)nn2)C(C)(C)C)cc1
Activity [4]: inactive

SMILES: Cc1ncsc1-c1ccc([C@H](C)NC(=O)[C@@H]2C[C@@H](O)CN2C(=O)[C@@H](NC(=O)CCC(=O)NCCCCCCCCCCC(=O)Nc2cccc(Cc3c(C)c4ccc(Oc5ncccn5)cc4oc3=O)c2)C(C)(C)C)cc1
Activity [2]: < 5%

Continued, in another order:

Activity [1]: inactive
SMILES: Cc1c(Cc2cccc(NC(=O)CCCCCNC(=O)CCC(=O)Nc3cccc4c3C(=O)N(C3CCC(=O)NC3=O)C4=O)c2F)c(=O)oc2cc(Oc3ncccn3)ccc12 (configuration not stated)

Activity [2]: 70%
SMILES: Cc1ncsc1-c1ccc([C@H](C)NC(=O)[C@@H]2C[C@@H](O)CN2C(=O)[C@@H](NC(=O)CCC(=O)NCCCCCCC(=O)Nc2cccc(Cc3c(C)c4ccc(Oc5ncccn5)cc4oc3=O)c2F)C(C)(C)C)cc1

Activity [3]: inactive
SMILES: Cc1c(Cc2cccc(NCc3cn(CCOCCOCCNc4cccc5c4C(=O)N(C4CCC(=O)NC4=O)C5=O)nn3)c2F)c(=O)oc2cc(Oc3ncccn3)ccc12 (configuration not stated)

Activity [2]: 78%
SMILES: Cc1ncsc1-c1ccc([C@H](C)NC(=O)[C@@H]2C[C@@H](O)CN2C(=O)[C@@H](NC(=O)CCC(=O)NCCCCCCCC(=O)Nc2cccc(Cc3c(C)c4ccc(Oc5ncccn5)cc4oc3=O)c2F)C(C)(C)C)cc1

Activity [3]: inactive
SMILES: Cc1c(Cc2cccc(NCc3cn(CCOCCOCCNc4cccc5c4C(=O)N(C4CCC(=O)NC4=O)C5=O)nn3)c2)c(=O)oc2cc(Oc3ncccn3)ccc12 (configuration not stated)

Activity [7]: inactive
IC50 [8]: 27.3 µM
Activity [9]: inactive
DC50 [10]: 0.3 µM
Activity [2]: 85%
Activity [11]: Active
Activity [12]: inactive
Activity [13]: Active
IC50 [5]: 2.8 µM
Activity [14]: > 70%
DC50 [15]: 2.8 µM
DC50 [16]: 0.2 µM
Activity [17]: inactive
SMILES: Cc1ncsc1-c1ccc([C@H](C)NC(=O)[C@@H]2C[C@@H](O)CN2C(=O)[C@@H](NC(=O)CCC(=O)NCCCCC(=O)Nc2cccc(Cc3c(C)c4ccc(Oc5ncccn5)cc4oc3=O)c2F)C(C)(C)C)cc1
Activity [6]: 60%
Ratio IC50 [18]: 10

Activity [3]: inactive
SMILES: Cc1c(Cc2cccc(NCc3cn(CCOCCOCCOCCOCCNc4cccc5c4C(=O)N(C4CCC(=O)NC4=O)C5=O)nn3)c2F)c(=O)oc2cc(Oc3ncccn3)ccc12 (configuration not stated)

Activity [1]: inactive
SMILES: Cc1c(Cc2cccc(NC(=O)CCCNC(=O)CCC(=O)Nc3cccc4c3C(=O)N(C3CCC(=O)NC3=O)C4=O)c2F)c(=O)oc2cc(Oc3ncccn3)ccc12 (configuration not stated)

Activity [3]: inactive
SMILES: Cc1c(Cc2cccc(NCc3cn(CCOCCOCCOCCNc4cccc5c4C(=O)N(C4CCC(=O)NC4=O)C5=O)nn3)c2)c(=O)oc2cc(Oc3ncccn3)ccc12 (configuration not stated)

Activity [3]: inactive
SMILES: Cc1c(Cc2cccc(NCc3cn(CCOCCOCCOCCNc4cccc5c4C(=O)N(C4CCC(=O)NC4=O)C5=O)nn3)c2F)c(=O)oc2cc(Oc3ncccn3)ccc12 (configuration not stated)

Activity [1]: 45%
SMILES: Cc1c(Cc2cccc(NC(=O)CCCCCCNC(=O)CCC(=O)Nc3cccc4c3C(=O)N(C3CCC(=O)NC3=O)C4=O)c2F)c(=O)oc2cc(Oc3ncccn3)ccc12 (configuration not stated)

Activity [2]: 20%
SMILES: Cc1ncsc1-c1ccc([C@H](C)NC(=O)[C@@H]2C[C@@H](O)CN2C(=O)[C@@H](NC(=O)CCC(=O)NCCCC(=O)Nc2cccc(Cc3c(C)c4ccc(Oc5ncccn5)cc4oc3=O)c2F)C(C)(C)C)cc1
Activity [6]: 13%

Activity [3]: inactive
SMILES: Cc1c(Cc2cccc(NCc3cn(CCOCCOCCOCCOCCNc4cccc5c4C(=O)N(C4CCC(=O)NC4=O)C5=O)nn3)c2)c(=O)oc2cc(Oc3ncccn3)ccc12 (configuration not stated)

Activity [1]: < 5%
SMILES: Cc1c(Cc2cccc(NC(=O)CCCCNC(=O)CCC(=O)Nc3cccc4c3C(=O)N(C3CCC(=O)NC3=O)C4=O)c2F)c(=O)oc2cc(Oc3ncccn3)ccc12 (configuration not stated)

Activity [3]: inactive
SMILES: Cc1c(Cc2cccc(NCc3cn(CCOCCOCCOCCOCCOCCNc4cccc5c4C(=O)N(C4CCC(=O)NC4=O)C5=O)nn3)c2F)c(=O)oc2cc(Oc3ncccn3)ccc12 (configuration not stated)

Activity [2]: 72%
SMILES: Cc1ncsc1-c1ccc([C@H](C)NC(=O)[C@@H]2C[C@@H](O)CN2C(=O)[C@@H](NC(=O)CCC(=O)NCCCCCC(=O)Nc2cccc(Cc3c(C)c4ccc(Oc5ncccn5)cc4oc3=O)c2F)C(C)(C)C)cc1

Activity [1]: 30%
SMILES: Cc1c(Cc2cccc(NC(=O)CCCCCCCNC(=O)CCC(=O)Nc3cccc4c3C(=O)N(C3CCC(=O)NC3=O)C4=O)c2F)c(=O)oc2cc(Oc3ncccn3)ccc12 (configuration not stated)
